Screening results from PubChem.
Only some compounds are listed: those with a hit (about 1.9% of all), similar ones and a draw of the others.
M4 PAM = CHRM4 positive allosteric modulation | P08173 | CHO-K1 hM4/Gqi5, Fluo-8 calcium fluorescence, ACh EC20; 0% = ACh EC20, 100% = maximal ACh | activation, % at 3 µM | 360,000 tested, 0.4% active | AID 624126;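 active means activation above its plate's cutoff, the mean activation of sample wells plus 3 SD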
Target sequence (P08173 whole entry, looked up): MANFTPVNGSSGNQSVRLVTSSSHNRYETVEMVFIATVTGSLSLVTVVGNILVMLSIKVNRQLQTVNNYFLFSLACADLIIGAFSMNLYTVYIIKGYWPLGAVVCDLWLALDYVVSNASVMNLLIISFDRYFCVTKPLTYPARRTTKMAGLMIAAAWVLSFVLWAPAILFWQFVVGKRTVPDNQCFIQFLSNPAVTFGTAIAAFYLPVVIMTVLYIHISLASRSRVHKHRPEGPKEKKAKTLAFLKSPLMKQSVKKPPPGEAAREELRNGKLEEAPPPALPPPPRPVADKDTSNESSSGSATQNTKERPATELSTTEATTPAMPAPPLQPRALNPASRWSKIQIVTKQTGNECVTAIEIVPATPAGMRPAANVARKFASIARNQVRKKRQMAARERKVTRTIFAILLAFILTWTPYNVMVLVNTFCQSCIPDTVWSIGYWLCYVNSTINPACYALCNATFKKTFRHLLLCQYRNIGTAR
M4 antag = blocks acetylcholine activation of human M4 receptor | P08173 | CHO-hM4 cells, ACh EC80, Fluo-8 calcium fluorescence | inhibition, % at 3 µM | 360,000 tested, 0.73% active;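 active means inhibition above its plate's cutoff, the mean inhibition of sample wells plus 3 SD, cut at about 27% in these data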;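 further: 0% = acetylcholine EC80 with DMSO and 100% = DMSO without agonist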
CHRM5 agonist = CHRM5 agonism in calcium assay | P08912 | CHO-K1 hM5 cells, Fluo-8 calcium fluorescence; 0% DMSO wells, 100% maximal acetylcholine response | activation, % at 3 µM | 360,000 tested, 0.19% active;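 active means activation above the run's mean over test compounds plus 3 SD, cut at about 23% in these data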;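 further: signal is peak over basal fluorescence ratio across the kinetic read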
CHRM4 agonist = CHRM4 agonism in calcium assay. 360,000 tested, 0.14% active. P08173. AID 624127. CHO-K1 hM4/Gqi5, Fluo-8 calcium fluorescence; vehicle 0%, full acetylcholine response 100%. activation, % at 3 µM;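 active means activation above the run mean over all test wells plus 3 SD, cut at about 32% in these data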;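 further: peak over basal fluorescence ratio per well then scaled between controls; 0% = DMSO wells and 100% = acetylcholine at EC100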
CHRM5 PAM = potentiates acetylcholine response at human M5 receptor. 360,000 tested, 0.3% active. CHO-K1 hM5, Fluo-8 calcium, ACh EC20 PAM; 0% = ACh EC20, 100% = ACh EC100. activation, % at 3 µM. P08912;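 active means activation above the run cutoff, the mean activation of all test compounds plus 3 SD, cut at about 18% in these data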
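System: CHO-K1 cell line with stable human muscarinic M5 receptor expression | Also added: EC20 acetylcholine as agonist stimulus | Compound: One concentration, 3 µM final (nominal) | Timing: Fluo-8 loading 80 min at 37 °C plus 30 min room temperature | Measured by: Fluo-8 calcium dye fluorescence, kinetic read | Read-out basis: % activation, ACh-normalized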
CHRM5 antagonist = antagonists of human muscarinic M5 receptor (CHRM5); CHO-hM5 cells, Fluo-8 calcium fluorescence, ACh EC80; inhibition, % at 3 µM; P08912; AID 624040; 360,000 tested, 0.59% active;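 active means inhibition above a per-plate cutoff, the mean of that plate's test compounds plus 3 SD, cut at about 27% in these data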;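 further: 0% = acetylcholine EC80 with DMSO and 100% = DMSO without agonist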
* = called active by the depositor; + = active, no number.

SMILES	M4 PAM	M4 antag	CHRM5 agonist	CHRM4 agonist	CHRM5 PAM	CHRM5 antagonist
CCOC(=O)c1c(NC(=O)CN2C(=O)NC(C)(c3ccc(OC(F)F)cc3)C2=O)sc(C)c1C (stereo not given)	6.3	18.2	15.4	17.9	3.9	16.8
COc1ccc(-n2c3c(cc(C(=O)N4CCCCC4)c2=O)C(=O)CC(C)(C)C3)cc1	-7.6	26.9*	-2.9	1.3	11.6	2.4
O=C(CN1CCOCC1)NNC(=S)Nc1ccccc1	12.1	3.2	9.2	1.8	29.4*	-2.0
Cc1cc(C)nc(Nc2nc(C(N)Cc3ccccc3)cs2)n1 (stereo not given)	1.6	-4.7	4.2	6.2	-0.8	-3.6
COc1cccc(S(=O)(=O)N2C[C@H](O)COC[C@H]3O[C@@H](CC(=O)N4CCN(C)CC4)CC[C@@H]32)c1	16.2	3.0	-1.1	0.3	2.2	-2.8
COc1cccc(CNC(=O)c2ccc(F)c(S(=O)(=O)N3CCCCC3)c2)c1	0.0	-10.4	0.2	4.5	0.7	7.3
Cc1ccc(C(=O)NC(NC(=S)Nc2ccc(S(N)(=O)=O)cc2)C(Cl)(Cl)Cl)cc1 (stereo not given)	-0.3	18.1	-3.5	3.2	-8.2	8.3
O=C(Nc1ccccc1)OC[C@@H]1C=CS(=O)(=O)N1Cc1ccc(Br)cc1	-4.2	1.0	2.0	7.2	-8.8	-2.7
COc1ccc([C@H]2CC(=O)C[C@@H](CCn3cc(CCc4ccccc4)nn3)O2)cc1	-2.7	0.2	1.8	3.9	-6.8	0.4
c1ccc2c(c1)CC(N1CCCCC1)c1ccccc1S2 (stereo not given)	-24.2	-17.6	-20.4	-0.7	-31.5	2.5
COC(=O)c1ccccc1S(=O)(=O)N1CCC(C(=O)NCC2CCCO2)CC1 (stereo not given)	-1.9	2.9	1.8	0.7	8.5	3.2
COc1ccc2[nH]c3c(=O)n(CCCN4CCOCC4)cnc3c2c1	10.6	1.7	4.5	1.6	20.9*	-14.2
Cn1c(=O)c2[nH]c(C3CCCC3)nc2n(C)c1=O	-19.7	101.1*	0.6	0.6	-4.0	0.1
COc1ccccc1Cc1nc(-c2ccncc2)no1	6.0	2.6	1.8	6.2	-0.2	5.8
Cc1c(-c2ccccc2)[n+](=O)c(-c2ccc(Cl)cc2)c(C)n1[O-]	-0.5	-1.8	-2.1	15.7	-10.5	29.8*
CC1(C(=O)NCC(F)(F)F)CCN1C(=O)Cc1ccc(-c2ccccc2)cc1 (stereo not given)	-4.6	3.5	4.3	8.9	-12.6	7.3
CCCC(CCC(=O)NC1CCCCC1)C(=O)O (stereo not given)	3.6	1.9	-0.3	0.2	-2.1	-4.0
Cc1ccc(CNC(=O)COC(=O)c2ccc(S(=O)(=O)N3CCCC3)cc2)cc1	1.8	-0.4	-7.8	2.4	22.4*	2.4
CC1(C(=O)NS(=O)(=O)c2cccc(C#N)c2)CCN1C(=O)Cc1ccccc1Cl (stereo not given)	5.1	-0.7	1.2	0.2	0.4	3.5
COc1cccc(NC(=O)CSCC(=O)Nc2ccccc2)c1	-4.0	-3.4	1.8	1.2	-3.1	-7.3
N#Cc1ccc(C(=O)N2CCCCC2c2cc(C(=O)Nc3ccc4c(c3)OCO4)no2)cc1 (stereo not given)	-6.3	-8.1	2.3	7.6	-5.3	-5.1
O=C(CCl)N1N=C(c2ccco2)CC1c1ccco1 (stereo not given)	1.9	-7.0	2.8	1.0	28.5*	10.6
O=C(Cn1nnc(-c2ccccc2)n1)NNC(=O)c1cccc([N+](=O)[O-])c1	1.8	1.0	-1.1	1.3	1.4	11.7
COc1ccc([C@H]2CN(c3ccc(OC)cc3)C(=O)[C@@H]2CC(=O)Nc2ccccc2)cc1	-3.2	-2.2	-0.9	2.1	-2.3	-1.7
Cc1cc(C)n2nc(S(=O)(=O)NC(C)(C)C)nc2n1	8.3	2.6	1.2	2.4	19.1*	0.1
SMILES	M4 PAM	M4 antag	CHRM5 agonist	CHRM4 agonist	CHRM5 PAM	CHRM5 antagonist
CCc1nc2ccc(C(=O)NCc3ccccc3OC)cn2c1N(CC)CCOC	-3.6	4.3	-0.5	1.1	1.6	0.5
OCCN1CCN(c2ncnc3c2ncn3[C@H]2CN(Cc3ccncc3)C[C@@H](CO)O2)CC1	-4.5	3.7	0.0	0.4	-0.8	6.4
COc1ccc2c(c1)[nH]c1c(N3CCSCC3)ncnc12	-13.2	14.2	6.0	24.0	-9.9	5.7
C[C@H](NC(=O)C1CCN(C(=O)[C@@H]2CCCN2C(=O)OC(C)(C)C)CC1)C(=O)NCc1ccc(F)cc1	0.7	-11.8	0.4	0.5	-4.0	-1.4
CC1=C(C(=O)N(C(C)C)C(C)C)CC(CC(=O)NC2CCCCC2)C(=O)N1Cc1ccc(F)cc1 (stereo not given)	9.9	-3.7	-1.6	0.5	1.3	10.9
COC(=O)c1ccccc1-c1c2ccc(=N)cc-2oc2cc(N)ccc12	-20.4	101.5*	+	+	-45.6	101.3*
CCOc1ccc(/C=N/NC(=O)CC(=O)NCc2ccccc2)cc1	6.6	-4.8	3.8	-0.2	27.5*	-2.4
COc1cc(C)ccc1S(=O)(=O)NC(=O)C1(C)CCN1C(=O)C1(c2ccc(Cl)cc2)CCC1 (stereo not given)	-0.9	3.8	-0.6	0.4	-1.9	1.8
Cc1cc2nc(-c3ccccc3)c(Cc3cccc(Cl)c3)n2c(C)c1Br	2.4	2.6	2.1	-0.6	2.8	-1.9
Cc1ccc2c(C)c(C(=O)Nc3ccc(S(N)(=O)=O)cc3)oc2c1C	4.3	0.4	1.5	0.7	27.1*	0.3
Cc1nc2nc(SCC(=O)NCCCN3CCCC(C)C3)nn2c(C)c1Cc1ccccc1Cl (stereo not given)	-12.1	31.3*	-10.2	0.4	-16.5	19.6
CCC(=O)N1CCC1(C)C(=O)Nc1nccs1 (stereo not given)	-4.2	-7.7	0.0	0.2	-1.0	-7.3
O=C(NCCCCCCNC(=O)c1ccccc1O)c1ccccc1O	-16.2	9.1	6.1	22.0	-19.4	27.9*
COc1ccc(C(O)c2ncc(-c3ccccc3C)[nH]2)cc1F (stereo not given)	2.3	-12.2	3.3	3.2	-3.4	6.3
CC1(C)CC(=O)c2cc(C(=O)N3CCCC(C)(C)C3)c(=O)n(-c3ccccc3)c2C1	-0.1	1.6	2.8	1.4	0.2	4.7
O=C1CCC(=O)N1c1ccc(NC2CCN(Cc3ccccc3)CC2)c([N+](=O)[O-])c1	-24.2	8.2	-19.3	-0.2	-1.4	5.0
CC(C)[N+](C)(C)CC(O)CN(c1ccccc1)c1ccccc1 (stereo not given)	-21.8	17.3	-17.4	0.0	-34.6	27.4*
COc1ccccc1C(=O)COC(=O)c1cc([N+](=O)[O-])ccc1N1CCOCC1	1.3	-13.1	-4.5	3.8	-6.9	9.6
CC(=O)Nc1ccc(S(=O)(=O)N(C)c2ccc(OCCOc3cccc(C)c3)cc2)cc1	-7.6	38.7*	4.1	19.4	-36.6	24.1
